Experimental data taken from ChEMBL document CHEMBL3102739, “Synthesis and antiproliferative activity of conformationally restricted 1,2,3-triazole analogues of combretastatins in the sea urchin embryo model and against human cancer cell lines” (Bioorg Med Chem, 2014).

Columns and labels:
[1] = tested on: T47D; test: Growth inhibition of human T47D cells after 48 hrs by SRB assay; assay type: functional
[2] = tested on: MDA-MB-468; test: Growth inhibition of human MDA-MB-468 cells after 48 hrs by SRB assay; assay type: functional; settings: MDA-MB-468, 48 h
[3] = Growth inhibition of human Hs578T cells after 48 hrs by SRB assay; assay type: functional; settings: Hs-578T
[4] = tested on: BT-549; test: Growth inhibition of human BT549 cells after 48 hrs by SRB assay; assay type: functional; settings: BT-549, 48 h
[5] = tested on: DU-145; test: Growth inhibition of human DU145 cells after 48 hrs by SRB assay; assay type: functional; settings: DU-145, 48 h
[6] = tested on: MCF7; test: Growth inhibition of human MCF7 cells after 48 hrs by SRB assay; assay type: functional; settings: MCF7, 48 h
[7] = tested on: PC-3; test: Growth inhibition of human PC3 cells after 48 hrs by SRB assay; assay type: functional; settings: PC-3, 48 h
[8] = tested on: TK-10; test: Growth inhibition of human TK10 cells after 48 hrs by SRB assay; assay type: functional; settings: TK-10, 48 h
[9] = Growth inhibition of human RXF393 cells after 48 hrs by SRB assay; assay type: functional; settings: RXF 393, 48 h
[10] = tested on: SN12C; test: Growth inhibition of human SN12C cells after 48 hrs by SRB assay; assay type: functional
[11] = tested on: ACHN; test: Growth inhibition of human ACHN cells after 48 hrs by SRB assay; assay type: functional
[12] = tested on: CAKI-1; test: Growth inhibition of human CAKI-1 cells after 48 hrs by SRB assay; assay type: functional; settings: CAKI-1, 48 h
[13] = tested on: 786-0; test: Growth inhibition of human 786-0 cells after 48 hrs by SRB assay; assay type: functional; settings: 786-0, 48 h
[14] = tested on: SK-OV-3; test: Growth inhibition of human SKOV3 cells after 48 hrs by SRB assay; assay type: functional; settings: SK-OV-3, 48 h
[15] = Growth inhibition of human NCI-ADR-RES cells after 48 hrs by SRB assay; assay type: functional
[16] = Growth inhibition of human OVCAR5 cells after 48 hrs by SRB assay; assay type: functional; settings: OVCAR-5, 48 h
[17] = tested on: IGROV-1; test: Growth inhibition of human IGROV1 cells after 48 hrs by SRB assay; assay type: functional; settings: IGROV-1, 48 h
[18] = Growth inhibition of human UACC257 cells after 48 hrs by SRB assay; assay type: functional; settings: UACC-257, 48 h
[19] = tested on: UACC-62; test: Growth inhibition of human UACC62 cells after 48 hrs by SRB assay; assay type: functional; settings: UACC-62, 48 h
[20] = tested on: SK-MEL-5; test: Growth inhibition of human SK-MEL-5 cells after 48 hrs by SRB assay; assay type: functional; settings: SK-MEL-5, 48 h
[21] = tested on: SK-MEL-2; test: Growth inhibition of human SK-MEL-2 cells after 48 hrs by SRB assay; assay type: functional; settings: SK-MEL-2, 48 h
[22] = tested on: M14; test: Growth inhibition of human M14 cells after 48 hrs by SRB assay; assay type: functional; settings: M14, 48 h
[23] = tested on: LOX IMVI; test: Growth inhibition of human LOXIMVI cells after 48 hrs by SRB assay; assay type: functional
[24] = tested on: U-251; test: Growth inhibition of human U251 cells after 48 hrs by SRB assay; assay type: functional; settings: U-251, 48 h
[25] = Growth inhibition of human SF539 cells after 48 hrs by SRB assay; assay type: functional; settings: SF-539, 48 h
[26] = tested on: SNB-19; test: Growth inhibition of human SNB19 cells after 48 hrs by SRB assay; assay type: functional; settings: SNB-19, 48 h
[27] = tested on: SF-295; test: Growth inhibition of human SF295 cells after 48 hrs by SRB assay; assay type: functional; settings: SF-295, 48 h
[28] = tested on: SF-268; test: Growth inhibition of human SF268 cells after 48 hrs by SRB assay; assay type: functional; settings: SF-268, 48 h
[29] = tested on: KM12; test: Growth inhibition of human KM12 cells after 48 hrs by SRB assay; assay type: functional; settings: KM12, 48 h
[30] = tested on: HT-29; test: Growth inhibition of human HT-29 cells after 48 hrs by SRB assay; assay type: functional; settings: HT-29, 48 h
[31] = Growth inhibition of human HCC2998 cells after 48 hrs by SRB assay; assay type: functional; settings: HCC 2998, 48 h
[32] = tested on: HCT-116; test: Growth inhibition of human HCT116 cells after 48 hrs by SRB assay; assay type: functional; settings: HCT-116, 48 h
[33] = tested on: COLO 205; test: Growth inhibition of human COLO205 cells after 48 hrs by SRB assay; assay type: functional; settings: COLO 205, 48 h
[34] = tested on: NCI-H522; test: Growth inhibition of human NCI-H522 cells after 48 hrs by SRB assay; assay type: functional; settings: NCI-H522, 48 h
[35] = tested on: NCI-H460; test: Growth inhibition of human NCI-H460 cells after 48 hrs by SRB assay; assay type: functional; settings: NCI-H460, 48 h
[36] = tested on: NCI-H322M; test: Growth inhibition of human NCI-H322M cells after 48 hrs by SRB assay; assay type: functional
[37] = tested on: NCI-H23; test: Growth inhibition of human NCI-H23 cells after 48 hrs by SRB assay; assay type: functional; settings: NCI-H23, 48 h
[38] = tested on: NCI-H226; test: Growth inhibition of human NCI-H226 cells after 48 hrs by SRB assay; assay type: functional; settings: NCI-H226, 48 h
[39] = Growth inhibition of human HOP92 cells after 48 hrs by SRB assay; assay type: functional; settings: HOP-92, 48 h
[40] = Growth inhibition of human EKVX cells after 48 hrs by SRB assay; assay type: functional
[41] = tested on: A549; test: Growth inhibition of human A549 cells after 48 hrs by SRB assay; assay type: functional; settings: A549, 48 h
[42] = tested on: RPMI-8226; test: Growth inhibition of human RPMI8226 cells after 48 hrs by SRB assay; assay type: functional; settings: RPMI-8226, 48 h
[43] = tested on: SR; test: Growth inhibition of human SR cells after 48 hrs by SRB assay; assay type: functional
[44] = tested on: MOLT-4; test: Growth inhibition of human MOLT4 cells after 48 hrs by SRB assay; assay type: functional; settings: MOLT-4, 48 h
[45] = tested on: K562; test: Growth inhibition of human K562 cells after 48 hrs by SRB assay; assay type: functional; settings: K562, 48 h
[46] = tested on: HL-60(TB); test: Growth inhibition of human HL-60(TB) cells after 48 hrs by SRB assay; assay type: functional; settings: HL-60, 48 h
[47] = tested on: Paracentrotus lividus; test: Antimitotic activity against sea urchin embryo free-swimming blastula model assessed as embryo spinning compound treated at 8 to 10 hrs post-fertilization measured after 0.25 to 20 hrs; assay type: functional, Blastula stage
[48] = tested on: Paracentrotus lividus; test: Antimitotic activity against sea urchin embryo model assessed as cleavage arrest of fertilized egg compound treated at 8 to 20 mins post-fertilization and 45 to 55 mins prior to first mitotic cycle completion measured 2.5 to 5.5 hrs post-fertilization; assay type: functional
Procedure, shortened: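 Fertilized eggs are exposed 8–20 min after fertilization to 2-fold decreasing concentrations. Stocks are 10 mM in DMSO, then diluted 10-fold in 95% EtOH; final DMSO is at most 0.05% and EtOH at most 1%. Embryos are kept as a monolayer, up to 2000 embryos/mL, in filtered seawater at room temperature. The value is the threshold concentration giving cleavage alteration, embryo death before hatching or full mitotic arrest. Duplicates were run.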

With `COc1ccc(-c2nn[nH]c2-c2cc(OC)c(OC)c(OC)c2)cc1` the GI50 [1] was 2660 nM, the GI50 [2] was < 10 nM and the GI50 [3] was < 10 nM. The GI50 [4] was < 10 nM, the GI50 [5] was < 10 nM and the GI50 [6] was < 10 nM. For the same molecule, the GI50 [7] was 43 nM, the GI50 [8] was < 10 nM and the GI50 [9] was < 10 nM. The GI50 [10] was < 10 nM, the GI50 [11] was 15 nM and the GI50 [12] was < 10 nM. The GI50 [13] was < 10 nM, the GI50 [14] was < 10 nM and the GI50 [15] was < 10 nM. The GI50 [16] was < 10 nM, the GI50 [17] was < 10 nM and the GI50 [18] was < 10 nM. For the same molecule, the GI50 [19] was < 10 nM, the GI50 [20] was < 10 nM and the GI50 [21] was < 10 nM. For the same molecule, the GI50 [22] was < 10 nM, the GI50 [23] was < 10 nM and the GI50 [24] was < 10 nM. The GI50 [25] was < 10 nM, the GI50 [26] was < 10 nM and the GI50 [27] was < 10 nM. The GI50 [28] was 21 nM, the GI50 [29] was < 10 nM and the GI50 [30] was < 10 nM. For the same molecule, the GI50 [31] was < 10 nM, the GI50 [32] was < 10 nM and the GI50 [33] was 33 nM. For the same molecule, the GI50 [34] was < 10 nM, the GI50 [35] was < 10 nM and the GI50 [36] was < 10 nM. The GI50 [37] was < 10 nM, the GI50 [38] was 51 nM and the GI50 [39] was < 10 nM. The GI50 [40] was < 10 nM, the GI50 [41] was < 10 nM and the GI50 [42] was < 10 nM. The GI50 [43] was < 10 nM, the GI50 [44] was 12 nM and the GI50 [45] was < 10 nM. For the same molecule, the GI50 [46] was < 10 nM, the EC [47] was 0.1 µM and the EC [48] was 0.02 µM.

`COc1ccc(-c2nn[nH]c2-c2cc(OC)c3c(c2OC)OCO3)cc1` gave a GI50 [1] of 716 nM, a GI50 [2] of 218 nM and a GI50 [3] of 1350 nM. It also gave a GI50 [4] of 345 nM, a GI50 [5] of 1420 nM and a GI50 [6] of 352 nM. It also gave a GI50 [7] of 1930 nM, a GI50 [8] of 6370 nM and a GI50 [9] of 657 nM. It also gave a GI50 [10] of 4670 nM, a GI50 [11] of 6790 nM and a GI50 [12] of 762 nM. It also gave a GI50 [13] of 1400 nM, a GI50 [14] of 854 nM and a GI50 [15] of 296 nM. It also gave a GI50 [16] of 3630 nM, a GI50 [17] of 720 nM and a GI50 [18] of 595 nM. For the same molecule, the GI50 [19] was 420 nM, the GI50 [20] was 343 nM and the GI50 [21] was 326 nM. It also gave a GI50 [22] of 341 nM, a GI50 [23] of 547 nM and a GI50 [24] of 362 nM. It also gave a GI50 [25] of 909 nM, a GI50 [26] of 1800 nM and a GI50 [27] of 356 nM. For the same molecule, the GI50 [28] was 4020 nM, the GI50 [29] was 412 nM and the GI50 [30] was 376 nM. The GI50 [31] was 1110 nM, the GI50 [32] was 353 nM and the GI50 [33] was 884 nM. The GI50 [34] was 301 nM, the GI50 [35] was 409 nM and the GI50 [36] was 2890 nM. For the same molecule, the GI50 [37] was 1000 nM, the GI50 [38] was 15200 nM and the GI50 [39] was 500 nM. For the same molecule, the GI50 [40] was 2790 nM, the GI50 [41] was 532 nM and the GI50 [42] was 816 nM. For the same molecule, the GI50 [43] was 304 nM, the GI50 [44] was 529 nM and the GI50 [45] was 493 nM. For the same molecule, the GI50 [46] was 307 nM, the EC [47] was >5 µM and the EC [48] was >4 µM.
